Bioassay records as filed in PubChem.
This is a sample that favours compounds with a hit; in the whole collection about 1.4% have one here.
PfG6PD inh: PfG6PD enzyme inhibitors, primary screen, biochemical, fluorescence intensity, uHTS; inhibition, % at 20 µM; glucose-6-phosphate dehydrogenase-6-phosphogluconolactonase (Plasmodium falciparum 3D7); 0.78% of 350,000 active; PfGluPho enzyme, NADPH resazurin-diaphorase fluorescence;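 active = inhibition reaching at least a set limit at 20 µM in the primary screen, cut at about 59% in these data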;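 also: 0% = DMSO wells with substrate and 100% = DMSO wells lacking glucose-6-phosphate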
A3A deaminase: APOBEC3A ssDNA deaminase inhibitors, primary screen, selectivity assay for APOBEC3G inhibitor project, biochemical, FAM/TAMRA oligo cleavage fluorescence. DNA dC->dU-editing enzyme APOBEC-3A (Homo sapiens), P31941. recombinant A3A, FAM/TAMRA ssDNA deamination fluorescence. inhibition, % at 20 µM. 0.41% of 330,000 active;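 active = at least 40% inhibition at 20 µM here, with at most 30% in a related deaminase screen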;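 also: plate controls were A3A with DMSO for no effect and wells lacking A3A enzyme for full effect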
Target sequence (P31941 whole entry, looked up): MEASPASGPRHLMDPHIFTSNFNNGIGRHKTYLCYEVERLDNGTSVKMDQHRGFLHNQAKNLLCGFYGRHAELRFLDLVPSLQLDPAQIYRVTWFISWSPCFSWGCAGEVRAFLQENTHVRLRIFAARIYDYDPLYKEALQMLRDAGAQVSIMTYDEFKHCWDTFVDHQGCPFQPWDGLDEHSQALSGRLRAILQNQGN
HKDC1 inhibitor: HKDC1 hexokinase inhibitors, primary screen, biochemical, fluorescence, uHTS | Q2TB90 | recombinant HKDC1, G6PDH/diaphorase resazurin coupled fluorescence | inhibition, % at 20 µM | 0.16% of 340,000 active;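 active = inhibition above about 35% when tested at 20 µM, limit read from the data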;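 also: plate controls were DMSO wells with enzyme for no effect and DMSO wells lacking enzyme for full effect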
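Test system: HK5 enzyme. Quantity: 5 µg/mL HK5 final. Reagent: glucose and ATP substrates. Schedule: 90 min reaction incubation at room temperature, dark. Technique: resazurin-to-resorufin fluorescence via G6PDH and diaphorase coupling, 525/613 nm. Control set: DMSO wells with and without enzyme mix.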
A3G deaminase: APOBEC3G DNA deaminase inhibitors, primary screen, biochemical, fluorescence, single-stranded DNA substrate, uHTS. 0.28% of 330,000 active. recombinant A3G, ssDNA deamination FAM/TAMRA fluorescence. AID 493012, 2011. inhibition, % at 20 µM. DNA dC->dU-editing enzyme APOBEC-3G (Homo sapiens), Q9HC16;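 active = inhibition of at least 40% at 20 µM, with no more than 30% in the related APOBEC3A deaminase screen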;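 also: plate controls were DMSO wells with A3G for no effect and wells lacking A3G enzyme for full effect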
Target sequence (Q9HC16 whole entry, looked up): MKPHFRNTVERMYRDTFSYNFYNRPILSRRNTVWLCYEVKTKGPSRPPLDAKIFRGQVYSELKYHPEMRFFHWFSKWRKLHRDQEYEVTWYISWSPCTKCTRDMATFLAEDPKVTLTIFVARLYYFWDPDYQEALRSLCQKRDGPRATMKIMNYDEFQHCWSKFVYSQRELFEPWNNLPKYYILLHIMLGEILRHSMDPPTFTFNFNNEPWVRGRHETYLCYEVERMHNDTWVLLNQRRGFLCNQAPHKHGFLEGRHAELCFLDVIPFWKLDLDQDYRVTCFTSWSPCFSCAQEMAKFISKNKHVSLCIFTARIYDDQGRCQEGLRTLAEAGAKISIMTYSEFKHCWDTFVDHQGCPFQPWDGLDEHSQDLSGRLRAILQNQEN
iPSC survival up: enhancers of single-cell hiPSC survival, primary screen, ATPlite luminescence. survival enhancement, % at 20 µM. 0.044% of 360,000 active. 100% = ROCK inhibitor wells, 0% = DMSO; in the data active = survival enhancement above about 18%;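 also: cells exposed to compounds for 16 hours before the ATP read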
PfGluPho conf: PfG6PD inhibitors, hit retest, confirmation, biochemical, fluorescence intensity, single concentration; shares compounds with PfG6PD inh; recombinant PfGluPho, NADPH-diaphorase-resazurin fluorescence; inhibition, % at 20 µM; 34% of 2,400 active; AID 504753, 2011;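 active = inhibition of at least 50% at 20 µM in any single replicate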;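 also: 0% = DMSO with substrate and 100% = DMSO lacking glucose-6-phosphate substrate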
Diaph ctr 10uM: diaphorase inhibitors and chemical oxidizers, confirmation, counter-screen for P. falciparum G6PD inhibitor project, biochemical, fluorescence intensity, 10 µM NADPH; shares compounds with PfG6PD inh; diaphorase-coupled resazurin reduction, NADPH 10 uM; inhibition, % at 20 µM; 39% of 820 active; AID 504862, 2011;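 active = average inhibition reaching 50% or more with the compound at 20 µM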;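 also: resorufin red fluorescence formed as diaphorase reduces resazurin using NADPH; 0% = DMSO with enzyme and 100% = DMSO without enzyme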
Diaph ctr 30uM: diaphorase inhibitors and chemical oxidizers, confirmation, counter-screen for P. falciparum G6PD inhibitor project, biochemical, fluorescence intensity, 30 µM NADPH; shares compounds with PfG6PD inh; inhibition, % at 20 µM; 29% of 820 active; Diaphorase/resazurin coupled assay, resorufin fluorescence;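 active = inhibition averaging 50% or more, tested at 20 µM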;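 also: 0% = DMSO with enzyme and 100% = DMSO wells lacking diaphorase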
An asterisk follows results filed as active; . = no result shown.

SMILES	PfG6PD inh	A3A deaminase	HKDC1 inhibitor	A3G deaminase	iPSC survival up	PfGluPho conf	others
COc1cc(CNc2ccc(N3CCCC3)cc2)cc(Cl)c1OC	75.4*	0.4	15.9	8.3	-0.8	75.5*	Diaph ctr 10uM=7.5;Diaph ctr 30uM=14.0
O=C(NCCCN1CCOCC1)c1cc(-c2ccc(Cl)s2)nc2ccccc12	-5.5	-1.2	-4.5	-11.3	-0.6	.
O=C(CN1CCCCC1)Nc1ccc(S(=O)(=O)N2CCCCCC2)cc1	-0.7	-2.2	4.8	-5.3	-1.9	.
C/C(Cn1nnc([N+](=O)[O-])n1)=N\NC(=O)c1cccc(Cl)c1	67.9*	-2.7	8.0	-7.7	-2.0	58.7*	Diaph ctr 10uM=26.9;Diaph ctr 30uM=25.8
O=C(COc1cccc2ccccc12)Nc1cc(Cl)ccc1C(=O)O	104.7*	-3.3	18.8	-4.7	1.2	69.3*	Diaph ctr 10uM=59.8*;Diaph ctr 30uM=59.5*
CNC(=S)N/N=C/c1c(C(=O)OC)cnn1-c1ccc(F)cc1F	67.8*	-5.5	-3.5	-10.2	-0.6	23.1
Oc1ccc(/C=N/N2CCOCC2)c(O)c1O	86.9*	-0.9	1.2	-4.5	2.6	48.0
COc1ccc2oc(C(=O)NC3(C)CCS(=O)(=O)C3)c(C)c2c1 (stereo not drawn)	13.8	0.9	-3.5	-4.8	0.3	.
O=C(/C=C1\C(=O)Nc2ccccc21)/C=C1\C(=O)Nc2ccccc21	80.6*	.	12.9	.	3.0	41.2
CC1(C)Cc2c(sc3ncn(N)c(=N)c23)CO1	-2.0	-14.0	-0.8	4.2	0.7	.
O=C(NC1(Cc2ccccc2)CCN(Cc2ccc(-c3ccccc3)cc2)C1=O)c1ccccc1 (stereo not drawn)	14.5	-0.4	-2.0	-8.3	0.4	.
Cn1c(C(=O)Nc2ccc3c(c2)OCO3)cc2sccc21	80.8*	6.5	7.9	-5.5	-3.4	22.3
CCOc1ccc(NC(=S)Nc2ccc3nsnc3c2)cc1	63.8*	-4.3	6.9	-3.7	-0.3	12.8
Cc1cccc(-n2ncc3c(NC4CCCCC4)ncnc32)c1	65.6*	-6.5	2.1	-6.3	-1.9	7.2
C/C(=N\Nc1cccc([N+](=O)[O-])c1)c1ccccc1O	58.5	0.9	-1.3	0.1	0.6	.
O=C(Nc1ccc(-n2cccc2)cc1)C1CC1	4.1	-7.4	-7.4	-2.3	0.2	.
Cc1nn(C)c(C(=O)N/N=C/c2cccc3ccccc23)c1Cl	76.1*	4.9	-6.5	-2.3	-1.1	38.8
CCOc1cc2c(cc1O)CCC1C2CCC2(C)C(O)CCC12 (stereo not drawn)	-4.7	.	-1.1	.	-0.6	.
CCOC(=O)C1=CCN(S(=O)(=O)c2ccccc2Cl)C1c1cccc(F)c1 (stereo not drawn)	.	.	.	.	-0.1	.
Cc1nc2ccccc2c(=O)n1/N=C/c1ccc(O)c(O)c1O	91.9*	66.0	14.5	59.9	0.8	100.5*	Diaph ctr 10uM=97.4*;Diaph ctr 30uM=95.6*
COc1cc(C(=O)Nc2scc(-c3ccccc3)c2C(=O)O)cc(OC)c1OC	68.6*	-10.3	3.7	-7.7	0.0	30.7
CC1(C)Cc2c(c(-c3ccco3)nc3sc4c(NCCN5CCOCC5)ncnc4c23)CO1	10.7	-1.5	9.1	-5.8	-2.6	.
COc1ccccc1N(C(=O)CCl)c1cn(C(C)=O)c2ccccc12	-12.7	-4.3	7.5	-5.4	0.4	.
COCCNc1nc(-c2ccccc2CO)c2sc(-c3ccccc3)cc2n1	.	.	.	.	2.2	.
COCCCN1C(=O)C(O)=C(C(=O)c2ccco2)C1c1ccccc1 (stereo not drawn)	3.6	-0.7	-5.2	-1.9	1.6	.
SMILES	PfG6PD inh	A3A deaminase	HKDC1 inhibitor	A3G deaminase	iPSC survival up	PfGluPho conf	others
O=C(c1cc(-c2ccc(F)cc2)nc2ccccc12)N1CCC1	-13.9	0.0	9.8	0.3	3.8	.
Cc1ccc(-c2c(C(=O)N/N=C/c3ccc(C)o3)nnn2-c2nonc2N)cc1	78.9*	-1.6	1.3	-4.2	-0.3	60.3*	Diaph ctr 10uM=63.1*;Diaph ctr 30uM=47.2
COC(=O)[C@]1(Cc2ccccc2)N[C@H](CN(C)C(C)=O)[C@@H]2C(=O)N(Cc3ccccc3)C(=O)[C@@H]21	-3.7	-1.1	-8.1	-6.3	-1.3	.
CC(=O)c1cccc(NC(=O)C(C)OC(=O)c2cccc(S(=O)(=O)N3CCN(C)CC3)c2)c1 (stereo not drawn)	8.7	-3.3	1.6	-7.9	0.1	.
CCOC(=O)c1c(NC(=O)CCCC(=O)O)sc2c1CCC2	-23.6	-0.3	16.6	-1.3	5.9	.
O=C(c1cc(-c2ccc(Cl)cc2)n(-c2cc(Cl)ccc2Cl)n1)N1CCOCC1	77.9*	-1.6	2.0	-1.9	-2.5	35.0
CC(=O)c1sc(NC(=O)c2cnc(Cl)c(Cl)c2)nc1C	62.1*	2.5	0.4	-6.3	-0.1	41.8
CC(Nc1cc(N2CCN(S(C)(=O)=O)CC2)ccc1[N+](=O)[O-])c1ccccc1 (stereo not drawn)	59.7*	-3.9	1.2	-9.7	5.7	24.7
C=CCn1c(C)cc(C2=NNC(=Nc3ccc(C)cc3)SC2)c1C	22.5	0.7	-8.0	-4.8	-3.0	.
O=C(CNc1cccc2ccccc12)N/N=C/c1ccccn1	59.6*	-0.5	18.1	-5.9	1.5	20.2
CC1CCc2c(sc(NC(=O)Cn3nc(C(F)(F)F)c4c3CCCCC4)c2C#N)C1 (stereo not drawn)	27.8	-3.1	-8.6	13.4	0.8	.
Cc1onc(-c2ccccc2)c1C(=O)N/N=C/c1cccs1	62.3*	1.1	-0.1	-1.3	-0.7	43.9
Cc1cc(C)c(NC(=O)CN2C(=O)CC(C)S(=O)(=O)c3ccccc32)c(C)c1 (stereo not drawn)	0.2	-4.4	1.1	-6.3	-0.6	.
COc1ccc(NC(=O)CSc2nnc(NC(=O)c3ccco3)s2)cc1OC	-27.4	4.2	0.6	-2.2	-0.4	.
COc1cc(C(=O)Nc2scc(-c3ccc(C)cc3)c2C(=O)O)cc(OC)c1OC	76.4*	-5.7	4.7	-6.6	-0.5	35.3
Cc1ccc(Nc2nnc(SCC(=O)c3c(N)n(C4CC4)c(=O)[nH]c3=O)s2)cc1C	63.9*	-3.2	-4.1	-6.4	-0.5	21.8
